# Assay results reported in PubChem BioAssay AID492951 (Molecular Libraries Program, Specialized Chemistry Center, …, 2010).
# Unmarked numbers belong to inactive results. Calls of active or inactive are those of the source.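 The calls were made as follows: active = inhibition above 10%; inactive = the rest.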
# Molecular target: Hexokinase-4 (Homo sapiens) (UniProt P35557)
# Test: hGlck enzyme activity off-target inhibitors – biochemical, recombinant hGlck, counter-screen for TbHK1 inhibitor project (AID 492951)
# Conditions: G6PDH-coupled NADH absorbance 340 nm, at 10 µM; hits give high values
# How it was run: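 Test system: recombinant human glucokinase, G6PDH-coupled; Medium: pH 7.9 TEA buffer, MgCl2, NAD+; Also added: 20 mM glucose as reaction starter, plus 1 mM ATP; Compound dosing: single final test compound dose of 10 µM; Schedule: 10 min preincubation at room temperature; Measured by: NADH formation by absorbance at 340 nm; Repeats: triplicate.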
# Sequence of Hexokinase-4 (Homo sapiens) (P35557 whole entry, looked up): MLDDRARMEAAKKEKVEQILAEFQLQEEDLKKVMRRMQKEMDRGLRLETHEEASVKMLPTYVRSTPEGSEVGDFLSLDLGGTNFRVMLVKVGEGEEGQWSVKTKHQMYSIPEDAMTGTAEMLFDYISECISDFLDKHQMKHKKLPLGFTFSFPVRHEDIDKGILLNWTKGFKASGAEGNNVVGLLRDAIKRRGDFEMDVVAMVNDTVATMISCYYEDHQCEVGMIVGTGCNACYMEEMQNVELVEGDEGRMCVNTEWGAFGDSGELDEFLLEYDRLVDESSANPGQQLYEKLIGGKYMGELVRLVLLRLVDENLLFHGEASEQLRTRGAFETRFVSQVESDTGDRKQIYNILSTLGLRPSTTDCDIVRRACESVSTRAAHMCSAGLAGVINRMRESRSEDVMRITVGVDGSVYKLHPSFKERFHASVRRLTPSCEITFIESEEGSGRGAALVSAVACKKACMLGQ
Structure (SMILES),inhibition,outcome
O=c1c2cc(F)c(F)cc2sn1-c1ccccc1,16.9% (active),
COc1ccc(C(=O)Nc2cc(C(F)(F)F)ccc2C(=O)O)cc1,10.5% (active),
COc1ccc(C(=O)Nc2cc(Cl)ccc2S(N)(=O)=O)cc1,11.1% (active),
O=C(Nc1cc(Cl)ccc1C(=O)O)c1ccc(I)cc1,22.9% (active),
O=C(Nc1cc(Cl)ccc1C(=O)O)c1ccoc1,,inactive
O=C(Nc1cc(Cl)ccc1C(=O)O)c1ccc(Cc2ccccc2)cc1,,inactive
CC(C)(C)c1ccc(C(=O)Nc2cc(Cl)c(Br)cc2C(=O)O)cc1,11.9% (active),
COc1ccc(C(=O)Nc2cc(I)ccc2C(=O)O)cc1,,inactive
COc1ccc(C(=O)Nc2cc(Cl)ccc2C#N)cc1,,inactive
O=C(Nc1ccccc1)n1sc2ccccc2c1=O,32.9% (active),
COc1ccc(NC(=O)c2ccc(Cl)cc2C(=O)O)cc1,,inactive
COc1ccc2c(c1)CN(c1cc(Cl)ccc1C(=O)O)C2=O,,inactive
CCOC(=O)Cn1sc2ccccc2c1=O,,inactive
CCCc1ccc(C(=O)Nc2cc(Cl)ccc2C(=O)O)cc1,16.8% (active),
O=C(O)c1ccc(Cl)cc1NC(=O)c1coc2ccccc12,,inactive
CN(C)c1cccc(NC(=O)Cn2sc3ccccc3c2=O)c1,16.7% (active),
O=C(Cn1sc2ccccc2c1=O)Nc1cccc(I)c1,,inactive
COc1ccccc1NC(=O)Cn1sc2ccccc2c1=O,8.4%,
Cn1sc2ccccc2c1=O,,inactive

Structure (SMILES),inhibition,outcome
COc1ccc(C(=O)Nc2cccc(Cl)c2)cc1,,inactive
CCc1ccc(C(=O)Nc2cc(Cl)ccc2C(=O)OC)cc1,14.5% (active),
COc1ccccc1-n1sc2ccccc2c1=O,55% (active),
O=C(Cn1sc2ccccc2c1=O)Nc1ccccc1,7.03%,
COC(=O)c1cc(Cl)ccc1NC(=O)c1ccc(OC)cc1,,inactive
CCCCCC(=O)Nc1cc(Cl)ccc1C(=O)O,,inactive
O=c1c2ccc([N+](=O)[O-])cc2sn1-c1ccccc1,1.5%,
N#Cc1ccc(NC(=O)Cn2sc3ccccc3c2=O)cc1,,inactive
CC(C)(C)c1ccc(C(=O)Nc2cc(Cl)ccc2C(=O)O)cc1,,inactive
O=C(Nc1cc(Cl)ccc1C(=O)O)c1ccc(OC(F)(F)F)cc1,13.1% (active),
O=C(Cn1sc2ccccc2c1=O)Nc1ccc(Cl)cc1,,inactive
COc1ccc(C(=O)Nc2ccccc2C(=O)O)cc1Cl,11.9% (active),
CC(C)(C)c1ccc(C(=O)Nc2cc(Cl)c(F)cc2C(=O)O)cc1,,inactive
O=c1c2ccccc2sn1-c1ccc(Cl)cc1,35.6% (active),
Cc1ccc(NC(=O)Cn2sc3ccccc3c2=O)cc1,2.1%,
CC(C)c1cccc(C(=O)Nc2cc(Cl)ccc2C(=O)O)c1,,inactive
O=c1c(O)c(-c2ccc(O)c(O)c2)oc2cc(O)cc(O)c12,68.9% (active),
O=C(Cn1sc2ccccc2c1=O)Nc1ccccc1Cl,,inactive
COc1ccc(C(=O)Nc2cc(OC)ccc2C(=O)O)cc1,6.9%,
